Reference: ChEMBL document CHEMBL1154819, “Synthesis and antiviral activity of boranophosphonate isosteres of AZT and d4T monophosphates” (Eur J Med Chem, 2010)
Active and inactive are the calls of the source. The rule behind the calls is not given here.

Columns and labels:
[1] = Chemical stability assessed as half life of degradation in PBS of pH 11.5 by HPLC; type: physicochemical
Outline: (§1)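 Compound at 0.1 mM initial concentration in buffer, incubated at 37 °C. Aliquots were taken at set times, frozen at −80 °C, then analysed by on-line cleaning-precolumn reversed-phase HPLC (C18, TEAB/acetonitrile gradient). Decomposition half-life was calculated, with products identified by co-injection with authentic samples.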

[2] = Chemical stability assessed as half life of degradation in culture media by HPLC; type: physicochemical
Outline: (§2)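 Compound at an initial 0.1 mM was incubated at 37 °C in RPMI 1640 containing 10% heat-inactivated fetal calf serum. Aliquots were frozen at −80 °C and analysed by on-line precolumn-cleaning reversed-phase C18 HPLC with a TEAB/acetonitrile gradient. Decomposition half-lives were calculated.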

[3] = test system: Human alphaherpesvirus 2; assay: Antiviral activity against HSV2 infected in human HEL cells assessed as inhibition of virus-induced cytopathic effect up to 200 uM after 3 days; type: functional, organism-based
Outline: (§3)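 Confluent cell monolayers in MEM with 10% FCS, 2 mM L-glutamine and 0.075% bicarbonate were inoculated with 100 times the 50% cell culture infective dose. Compounds were added after 1–2 h of virus adsorption. Cytopathic effect was scored microscopically at about 3 days as a percentage of untreated controls, and EC50 was read from graphical plots.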

[4] = test system: Sindbis virus; assay: Antiviral activity against […] virus infected in african green monkey Vero cells assessed as inhibition of virus-induced cytopathic effect up to 200 uM after 3 days; type: functional, organism-based; outline: as §3
[5] = Chemical stability assessed as half life of degradation in PBS of pH 1.2 by HPLC; type: physicochemical; outline: as §1
[6] = Chemical stability assessed as half life of degradation in PBS of pH 7.3 by HPLC; type: physicochemical; outline: as §1
[7] = test system: Human immunodeficiency virus 1; assay: Antiviral activity against HIV1 3B infected in human CEM cells at 400 uM after 4 to 5 days; type: functional, organism-based; conditions: CCRF-CEM
Outline: (§4)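 CEM cells (4.5×10^5/ml) were infected at 100 CCID50 per ml, mixed 1:1 with compound dilutions and incubated at 37 °C. Giant-cell formation was scored microscopically after 4–5 days. EC50 is the concentration preventing syncytium formation by 50%.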

[8] = test system: Mammalian orthoreovirus 1; assay: Antiviral activity against Reovirus 1 infected in african green monkey Vero cells assessed as inhibition of virus-induced cytopathic effect up to 200 uM after 3 days; type: functional, organism-based; outline: as §3
[9] = test system: HeLa; assay: Cytotoxicity against human HeLa cells up to 200 uM after 3 days by MTS assay; type: cell-based; conditions: 72 h
[10] = test system: CCRF-CEM; assay: Cytotoxicity against human CEM cells at 400 uM after 3 days by MTS assay; type: cell-based; conditions: 72 h
[11] = Cytotoxicity against human HuH5.2 cells up to 200 uM after 3 days by MTS assay; type: cell-based; conditions: huh-5-2, 72 h
Outline: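 Parallel Huh-5-2 cultures were seeded at 7000 cells/well and treated like the replicon assay without luciferase reagents. Proliferation was measured 3 days after compound addition by MTS bioreduction to formazan, read in a plate reader.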

[12] = test system: Human respirovirus 3; assay: Antiviral activity against Parainfluenza virus 3 infected in african green monkey Vero cells assessed as inhibition of virus-induced cytopathic effect up to 200 uM after 3 days; type: functional, organism-based; outline: as §3
[13] = test system: Coxsackievirus B4; assay: Antiviral activity against Coxsackievirus B4 virus infected in human HeLa cells assessed as inhibition of virus-induced cytopathic effect up to 200 uM after 3 days; type: functional, organism-based; outline: as §3
[14] = test system: Punta Toro virus; assay: Antiviral activity against Punta Toro virus infected in african green monkey Vero cells assessed as inhibition of virus-induced cytopathic effect up to 200 uM after 3 days; type: functional, organism-based; outline: as §3
[15] = test system: Respiratory syncytial virus; assay: Antiviral activity against RSV infected in human HeLa cells assessed as inhibition of virus-induced cytopathic effect up to 200 uM after 3 days; type: functional, organism-based; outline: as §3
[16] = test system: Vero; assay: Cytotoxicity against african green monkey Vero cells up to 200 uM after 3 days by MTS assay; type: cell-based; conditions: chlorocebus sabaeus, 72 h
[17] = test system: Human immunodeficiency virus 1; assay: Antiviral activity against HIV1 NL4-3 infected in MAGI-CCR5 cells at 400 uM after 2 days; type: functional, organism-based
Outline: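 HIV-1 NL4.3 stock came from 293T cells transfected with the molecular clone and was titred by p24. MAGI-CCR5 cells (10^4 cells, integrated HIV promoter–LacZ reporter, in DMEM with 10% FBS) were pretreated for 4 h with 0–400 µM compound. They were then spinoculated with 100 ng CAp24 and grown with compound. After 2 days, cells were stained for β-galactosidase and blue cells counted; EC50 is a 50% drop in blue cells.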

[18] = Cytotoxicity against human MAGI-CCR5 cells at 400 uM; type: cell-based; conditions: magi-ccr5, 400 µM
Outline: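 MAGI-CCR5 cells were exposed to 0–400 µM compound. CC50 is the concentration inhibiting cell proliferation by 50%.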

[19] = Stability in human CEM cells assessed as half life of degradation by HPLC; type: ADME, cell-based; conditions: CEM (CCRF-CEM) cells
Outline: (§5)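 CEM-SS cells were washed in PBS, resuspended at 30×10^6 cells/mL in 10 mM Tris–HCl, 140 mM KCl (pH 7.4), sonicated and clarified at 10,000 g. Compound (0.1 mM initial) was incubated in the extract at 37 °C. Aliquots were frozen at −80 °C and analysed by on-line cleaning C18 HPLC to derive half-life.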

[20] = test system: Human immunodeficiency virus 2; assay: Antiviral activity against HIV2 ROD infected in human CEM cells at 400 uM after 4 to 5 days; type: functional, organism-based; conditions: ISOLATE ROD, CCRF-CEM; outline: as §4
[21] = test system: Vaccinia virus; assay: Antiviral activity against Vaccinia virus infected in human HEL cells assessed as inhibition of virus-induced cytopathic effect up to 200 uM after 3 days; type: functional, organism-based; conditions: Orthopoxvirus vaccinia
[22] = test system: Hepatitis C virus; assay: Antiviral activity against HCV 1b infected in Huh-5-2 cells assessed as inhibition of subgenomic replication; type: functional, organism-based; conditions: Hepacivirus hominis, genotype 1b
Outline: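 Huh-5-2 cells carry an HCV genotype 1b subgenomic replicon (I389luc-ubi-neo/NS3-3'/5.1) with a firefly luciferase fusion. They were seeded at 7000 cells/well without G418 and allowed to adhere for 24 h. Five 5-fold dilutions starting at 100 µM were then added for 72 h at 37 °C. Luciferase signal was expressed as % of untreated cultures to give EC50. Interferon alfa 2a (500 IU) served as positive control.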

[23] = test system: Human alphaherpesvirus 1; assay: Antiviral activity against HSV1 infected in human HEL cells assessed as inhibition of virus-induced cytopathic effect up to 200 uM after 3 days; type: functional, organism-based; outline: as §3
[24] = test system: HEL; assay: Cytotoxicity against human HEL cells up to 200 uM after 3 days by MTS assay; type: cell-based; conditions: 72 h
[25] = test system: Vesicular stomatitis virus; assay: Antiviral activity against VSV infected in human HEL cells assessed as inhibition of virus-induced cytopathic effect up to 200 uM after 3 days; type: functional, organism-based
[26] = Chemical stability in PBS of pH 1.2 by HPLC; type: physicochemical; conditions: buffer
Outline: (§6)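 Compound at an initial 0.1 mM was incubated at 37 °C in buffer at pH 1.2, 7.3 or 11.5. Timed aliquots were frozen at −80 °C and analysed directly by on-line precolumn-cleaning C18 HPLC (0.05 M TEAB to TEAB/CH3CN gradient). Half-lives of decomposition were calculated.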

[27] = Chemical stability in PBS of pH 7.3 by HPLC; type: physicochemical; conditions: buffer; outline: as §6
[28] = Chemical stability in PBS of pH 11.5 by HPLC; type: physicochemical; conditions: buffer; outline: as §6
[29] = test system: CCRF-CEM; assay: Stability in human CEM cells by HPLC; type: ADME, cell-based; outline: as §5
[30] = Chemical stability in culture media by HPLC; type: physicochemical; outline: as §2

Row | Structure (SMILES) | Activity [3] | Activity [4] | Activity [7] | Activity [8] | Activity [9] | Activity [10] | Activity [11] | Activity [12] | Activity [13] | Activity [14] | Activity [15] | Activity [16] | Activity [17] | Activity [18] | Activity [20] | Activity [21] | Activity [22] | Activity [23] | Activity [24] | Activity [25] | also measured
1 | Cc1cn([C@H]2C=C[C@@H](CC[PH](=O)O)O2)c(=O)[nH]c1=O | inactive | inactive | inactive | inactive | Non-toxic | Non-toxic | Non-toxic | inactive | inactive | inactive | inactive | Non-toxic | inactive | Non-toxic | inactive | inactive | inactive | inactive | Non-toxic | inactive | half-life [1]: > 48 h; half-life [2]: 11 h; half-life [5]: 28 h; half-life [6]: > 48 h; half-life [19]: 2 h
2 | BP(=O)(O)CC[C@H]1O[C@@H](n2cc(C)c(=O)[nH]c2=O)C[C@@H]1N=[N+]=[N-] | inactive | inactive | inactive | inactive | Non-toxic | Non-toxic | Non-toxic | inactive | inactive | inactive | inactive | Non-toxic | inactive | Non-toxic | inactive | inactive | inactive | inactive | Non-toxic | inactive | half-life [2]: 3.1 h; Stability [26]: Stable; half-life [19]: > 48 h; Stability [27]: Stable; Stability [28]: Stable
3 | BP(=O)(O)CC[C@@H]1C=C[C@H](n2cc(C)c(=O)[nH]c2=O)O1 | inactive | inactive | inactive | inactive | Non-toxic | Non-toxic | Non-toxic | inactive | inactive | inactive | inactive | Non-toxic | inactive | Non-toxic | inactive | inactive | inactive | inactive | Non-toxic | inactive | half-life [1]: > 48 h; half-life [2]: 1.6 h; half-life [5]: 16 h; half-life [6]: 22 h; half-life [19]: 3 h
4 | Cc1cn([C@H]2C[C@H](N=[N+]=[N-])[C@@H](CC[PH](=O)O)O2)c(=O)[nH]c1=O | inactive | inactive | inactive | inactive | Non-toxic | Non-toxic | Non-toxic | inactive | inactive | inactive | inactive | Non-toxic | inactive | Non-toxic | inactive | inactive | inactive | inactive | Non-toxic | inactive | Stability [29]: Stable; Stability [26]: Stable; Stability [30]: Stable; Stability [27]: Stable; Stability [28]: Stable
